IC50 data for 13 compounds are collected here from ChEMBL document CHEMBL1795296, “Synthesis, structural elucidation, DNA-PK inhibition, homology modelling and anti-platelet activity of morpholino-substituted-1,3-naphth-oxazines” (Bioorg Med Chem, 2011).

Usually IC50 stands for the point on the concentration scale where inhibition reaches its midpoint.

Test [1] has as its target T1, DNA-dependent protein kinase catalytic subunit (Homo sapiens, UniProt P78527). The test can be described thus: Inhibition of purified DNA-PK by ADP-Glo Kinase assay. Summed up:
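Reaction used 5× buffer (250 mM Hepes, 500 mM KCl, 50 mM MgCl2, 1 mM EGTA, 0.5 mM EDTA, 5 mM DTT) diluted to 1×, with BSA and ATP (0.5 mM stock). Drug or water added; 30 °C, 5 min. ADP read by ADP-Glo luminescence; IC50 from curve fitting.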

The subject of another test is Platelet. The test can be described thus: Anti-platelet activity in human blood assessed as inhibition of collagen induced human platelet aggregation. Type of test: functional, cell-based. Summed up:
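Collagen-triggered aggregation measured optically in a two-channel platelet aggregometer.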

Test [2] concerns the target T1, DNA-dependent protein kinase catalytic subunit. In words: Inhibition of DNA-PK. A digest of the protocol: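 The buffer was 1× reaction buffer of Hepes, KCl, MgCl2, EGTA, EDTA and DTT, with drug or water added. Reactions ran 5 min at 30 °C. ADP formed was read by ADP-Glo luminescence, and IC50 was obtained by curve fitting.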

T1 sequence (P78527 whole entry): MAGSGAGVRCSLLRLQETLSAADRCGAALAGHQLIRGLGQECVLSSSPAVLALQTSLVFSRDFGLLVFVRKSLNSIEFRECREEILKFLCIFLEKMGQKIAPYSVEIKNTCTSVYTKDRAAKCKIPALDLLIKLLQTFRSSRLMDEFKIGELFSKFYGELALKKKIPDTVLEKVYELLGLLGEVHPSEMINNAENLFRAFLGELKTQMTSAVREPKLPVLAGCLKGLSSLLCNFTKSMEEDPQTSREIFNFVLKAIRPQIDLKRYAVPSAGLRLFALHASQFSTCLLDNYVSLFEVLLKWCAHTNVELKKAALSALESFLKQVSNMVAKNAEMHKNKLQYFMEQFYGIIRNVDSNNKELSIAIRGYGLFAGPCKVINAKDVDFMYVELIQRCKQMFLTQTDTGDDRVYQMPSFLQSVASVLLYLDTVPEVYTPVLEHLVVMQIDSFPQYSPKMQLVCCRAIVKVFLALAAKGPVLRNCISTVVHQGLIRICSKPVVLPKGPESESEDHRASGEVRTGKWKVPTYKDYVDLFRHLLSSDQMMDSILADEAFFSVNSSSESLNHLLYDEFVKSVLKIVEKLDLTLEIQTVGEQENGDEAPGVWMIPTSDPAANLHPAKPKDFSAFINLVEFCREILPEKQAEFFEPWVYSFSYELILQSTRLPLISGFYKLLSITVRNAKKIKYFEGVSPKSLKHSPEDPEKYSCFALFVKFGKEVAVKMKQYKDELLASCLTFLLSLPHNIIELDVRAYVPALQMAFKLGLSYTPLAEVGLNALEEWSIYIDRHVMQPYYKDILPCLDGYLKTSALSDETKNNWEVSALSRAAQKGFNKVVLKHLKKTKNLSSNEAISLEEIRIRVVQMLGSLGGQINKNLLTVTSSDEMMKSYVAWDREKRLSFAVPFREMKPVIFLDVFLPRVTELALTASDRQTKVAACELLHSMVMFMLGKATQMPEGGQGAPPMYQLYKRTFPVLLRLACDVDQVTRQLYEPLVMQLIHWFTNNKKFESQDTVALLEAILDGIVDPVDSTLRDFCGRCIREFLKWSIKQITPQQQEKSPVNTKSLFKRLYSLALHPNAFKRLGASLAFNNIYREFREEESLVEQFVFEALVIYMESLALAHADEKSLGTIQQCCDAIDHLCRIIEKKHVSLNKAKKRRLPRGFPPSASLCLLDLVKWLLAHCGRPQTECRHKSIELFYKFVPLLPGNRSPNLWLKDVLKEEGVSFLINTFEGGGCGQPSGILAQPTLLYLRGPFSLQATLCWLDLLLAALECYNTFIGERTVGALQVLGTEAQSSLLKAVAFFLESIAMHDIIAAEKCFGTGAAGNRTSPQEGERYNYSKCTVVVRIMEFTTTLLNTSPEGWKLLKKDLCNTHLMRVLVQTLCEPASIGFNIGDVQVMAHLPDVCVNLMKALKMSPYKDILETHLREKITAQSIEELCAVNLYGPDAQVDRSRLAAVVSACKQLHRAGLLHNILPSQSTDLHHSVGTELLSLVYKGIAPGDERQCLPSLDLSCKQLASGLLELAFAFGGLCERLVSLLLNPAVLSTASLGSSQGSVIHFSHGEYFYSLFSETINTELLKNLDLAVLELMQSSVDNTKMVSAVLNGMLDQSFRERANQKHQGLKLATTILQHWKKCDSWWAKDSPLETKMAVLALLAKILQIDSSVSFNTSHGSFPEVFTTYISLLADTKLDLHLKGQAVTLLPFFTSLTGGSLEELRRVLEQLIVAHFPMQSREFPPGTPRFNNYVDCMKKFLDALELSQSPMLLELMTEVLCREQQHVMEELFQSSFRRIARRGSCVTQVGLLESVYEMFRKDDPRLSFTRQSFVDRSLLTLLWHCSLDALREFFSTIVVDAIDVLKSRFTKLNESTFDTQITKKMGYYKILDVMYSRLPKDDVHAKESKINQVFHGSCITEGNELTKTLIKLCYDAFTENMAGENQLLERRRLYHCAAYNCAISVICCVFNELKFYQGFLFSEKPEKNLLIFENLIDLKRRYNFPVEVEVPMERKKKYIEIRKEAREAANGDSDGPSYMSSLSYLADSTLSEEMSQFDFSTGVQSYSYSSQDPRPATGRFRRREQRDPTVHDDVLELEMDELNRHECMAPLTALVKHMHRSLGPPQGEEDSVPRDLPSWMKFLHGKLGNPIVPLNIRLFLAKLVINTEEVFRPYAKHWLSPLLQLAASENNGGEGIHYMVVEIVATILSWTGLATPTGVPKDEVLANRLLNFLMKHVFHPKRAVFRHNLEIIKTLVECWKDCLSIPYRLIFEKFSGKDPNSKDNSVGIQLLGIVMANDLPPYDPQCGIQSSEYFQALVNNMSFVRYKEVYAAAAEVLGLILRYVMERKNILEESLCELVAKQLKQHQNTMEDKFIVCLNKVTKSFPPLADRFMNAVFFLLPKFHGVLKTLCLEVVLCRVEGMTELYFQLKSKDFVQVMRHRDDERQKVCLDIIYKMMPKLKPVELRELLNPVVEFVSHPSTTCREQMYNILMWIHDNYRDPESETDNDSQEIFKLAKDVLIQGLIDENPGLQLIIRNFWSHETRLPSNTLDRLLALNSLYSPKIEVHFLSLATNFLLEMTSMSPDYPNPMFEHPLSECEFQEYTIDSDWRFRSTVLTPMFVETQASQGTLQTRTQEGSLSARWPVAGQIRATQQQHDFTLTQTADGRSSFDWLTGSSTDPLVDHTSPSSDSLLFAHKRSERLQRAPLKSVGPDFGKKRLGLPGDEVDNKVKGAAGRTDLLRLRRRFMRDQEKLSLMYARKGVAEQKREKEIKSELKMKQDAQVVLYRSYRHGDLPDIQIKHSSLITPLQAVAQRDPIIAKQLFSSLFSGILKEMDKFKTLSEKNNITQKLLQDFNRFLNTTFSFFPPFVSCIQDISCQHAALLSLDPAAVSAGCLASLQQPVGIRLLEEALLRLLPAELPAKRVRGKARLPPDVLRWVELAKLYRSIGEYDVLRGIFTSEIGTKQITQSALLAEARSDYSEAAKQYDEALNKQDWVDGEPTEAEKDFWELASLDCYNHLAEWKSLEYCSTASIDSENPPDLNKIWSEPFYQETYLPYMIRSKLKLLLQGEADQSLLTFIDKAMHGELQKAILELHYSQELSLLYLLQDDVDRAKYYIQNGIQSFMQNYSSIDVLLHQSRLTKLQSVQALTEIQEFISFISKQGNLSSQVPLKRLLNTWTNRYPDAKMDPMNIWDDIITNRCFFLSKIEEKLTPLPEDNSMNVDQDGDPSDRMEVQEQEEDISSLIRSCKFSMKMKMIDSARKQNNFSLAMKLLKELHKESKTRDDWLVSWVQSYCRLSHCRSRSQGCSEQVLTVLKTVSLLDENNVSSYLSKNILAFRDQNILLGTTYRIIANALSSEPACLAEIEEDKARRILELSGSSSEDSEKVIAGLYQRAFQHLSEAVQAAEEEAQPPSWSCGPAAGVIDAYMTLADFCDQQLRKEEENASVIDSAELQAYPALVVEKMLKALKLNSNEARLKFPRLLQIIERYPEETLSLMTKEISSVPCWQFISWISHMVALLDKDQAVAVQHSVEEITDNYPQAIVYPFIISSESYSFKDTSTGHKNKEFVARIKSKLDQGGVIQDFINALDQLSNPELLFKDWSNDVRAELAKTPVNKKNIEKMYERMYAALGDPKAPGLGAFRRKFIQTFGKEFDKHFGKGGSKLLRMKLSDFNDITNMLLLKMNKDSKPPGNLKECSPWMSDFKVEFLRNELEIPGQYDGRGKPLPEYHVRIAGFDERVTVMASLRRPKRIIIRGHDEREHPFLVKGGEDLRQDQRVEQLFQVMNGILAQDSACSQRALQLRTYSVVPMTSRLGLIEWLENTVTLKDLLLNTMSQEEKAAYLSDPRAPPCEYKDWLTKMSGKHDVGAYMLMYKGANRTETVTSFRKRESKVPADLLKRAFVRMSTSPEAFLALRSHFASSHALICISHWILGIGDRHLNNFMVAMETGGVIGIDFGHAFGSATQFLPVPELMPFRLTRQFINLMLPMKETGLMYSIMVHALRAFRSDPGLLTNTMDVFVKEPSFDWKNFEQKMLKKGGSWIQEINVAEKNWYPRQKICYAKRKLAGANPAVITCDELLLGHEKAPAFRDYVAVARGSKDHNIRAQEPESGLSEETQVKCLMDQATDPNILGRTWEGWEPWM

Take `O=c1nc(N2CCOCC2)oc2cc3ccc(OCc4cccnc4)cc3cc12`: the IC50 in test [1] is 1.7 µM; with Platelet, 55 µM.
Taken in the same sequence, the figures for `O=c1nc(N2CCOCC2)oc2cc3c(OCc4ccccn4)cccc3cc12` were 0.93 µM and ≥ 100 µM.
For `O=c1nc(N2CCOCC2)oc2cc3ccc(OCc4ccccn4)cc3cc12`, in that order: 0.096 µM and 100 µM.
For `O=c1nc(N2CCOCC2)oc2c1cc(OCc1ccccn1)c1ccccc12`, the IC50 in test [1] is 2.43 µM; with Platelet, 100 µM.
On to `CN1CCN(CCOc2cccc3cc4c(=O)nc(N5CCOCC5)oc4cc23)CC1`, for which the 50% inhibitory concentration (IC50) in test [1] was determined as 3.09 µM; in the test with Platelet, 100 µM.
For `O=c1nc(N2CCOCC2)oc2cc3c(OCc4cccnc4)cccc3cc12`, in that order: 0.33 µM and 85 µM.
Taken in the same sequence, the figures for `CN1CCN(CCOc2cc3c(=O)nc(N4CCOCC4)oc3c3ccccc23)CC1` were 0.76 µM and 100 µM.
Taken in the same sequence, the figures for `CN1CCN(CCOc2ccc3cc4oc(N5CCOCC5)nc(=O)c4cc3c2)CC1` were 0.19 µM and 100 µM.
Regarding `O=c1nc(N2CCOCC2)oc2cc3ccccc3cc12`, the IC50 in test [1] was 6.5 µM; in the test on Platelet it was 155 µM.
With `O=c1nc(N2CCOCC2)oc2c1ccc1ccccc12`, the IC50 in test [1] came to 0.42 µM; in the test with Platelet, 280 µM.
Take `O=c1nc(N2CCOCC2)oc2ccc3ccccc3c12`: the IC50 in test [1] was determined as 0.72 µM; in the test on Platelet, 450 µM.
In test [2], `O=c1cc(N2CCOCC2)oc2c1ccc1ccccc12` yielded an IC50 of 0.3 µM.
Turning to `O=c1nc(N2CCOCC2)oc2c1cc(OCc1cccnc1)c1ccccc12`, the half-inhibitory concentration (IC50) worked out at 0.717 µM in test [1] and 100 µM in the test with Platelet.
